Measurements: ChEMBL document CHEMBL2176927 (J Med Chem, 2012)
Calls of active or inactive are those of the source. The rule behind the calls is not given here.

Legend:
[1] = Cytotoxicity against human MCF7/neo expressing HER2 after 3 days; type: functional
[2] = Clearance in rat liver microsomes; type: ADME, Microsome
In short: (§1)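 Hepatic clearance (Clhep) predicted from incubation with human, rat or mouse liver microsomes.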

[3] = Inhibition of mTORC2 in human pTEN deficient NCI-PC3 cells assessed as reduction of Akt phosphorylation at Ser473; type: cell-based
[4] = species on record: Mus musculus; conditions: U-87MG ATCC, 100 mg/kg
[5] = target: Cytochrome P450 2C9 (Homo sapiens, UniProt P11712); experiment: Inhibition of CYP2C9-mediated warfarin metabolism; type: ADME; conditions: recombinant enzyme
Cytochrome P450 2C9, sequence (P11712 whole entry): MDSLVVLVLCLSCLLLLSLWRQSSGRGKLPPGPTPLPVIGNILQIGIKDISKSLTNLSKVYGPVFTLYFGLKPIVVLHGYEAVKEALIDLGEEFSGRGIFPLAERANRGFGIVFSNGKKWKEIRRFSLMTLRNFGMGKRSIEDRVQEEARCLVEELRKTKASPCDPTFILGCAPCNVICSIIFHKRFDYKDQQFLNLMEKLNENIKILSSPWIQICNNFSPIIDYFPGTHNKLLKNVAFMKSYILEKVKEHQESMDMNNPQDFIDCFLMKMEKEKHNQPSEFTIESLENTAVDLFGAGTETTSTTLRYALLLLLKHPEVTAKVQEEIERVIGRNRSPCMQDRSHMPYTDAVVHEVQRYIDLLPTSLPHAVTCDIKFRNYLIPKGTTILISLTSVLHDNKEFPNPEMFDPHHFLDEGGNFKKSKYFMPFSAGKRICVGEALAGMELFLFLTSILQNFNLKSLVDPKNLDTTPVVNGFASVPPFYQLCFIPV

[6] = Plasma protein binding in rat; type: ADME, cell-free; conditions: read-out: PPB (converted)
[7] = AUC in mouse at 5 mg/kg, po; type: ADME, organism-based; design: dose 5 mg/kg, route oral; conditions: plasma
[8] = tested on: PC-3; experiment: Antitumor activity against human PC3 cells xenografted mouse assessed as tumor growth inhibition at 50 mg/kg, po qd for 14 days; type: functional, organism-based; design: dose 50 mg/kg
In short: (§2)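 Female NCR.nude mice with subcutaneous NCI-PC3 flank tumours, dosed orally once daily (or twice daily at the same daily total) for 14 days from a mean tumour volume of 200 mm3; 5 mice/group. Caliper volume is (L x W x W)/2, measured twice weekly.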

[9] = tested on: PC-3; experiment: Antitumor activity against human PC3 cells xenografted mouse assessed as tumor growth inhibition at 6.25 to 100 mg/kg, po qd for 14 days; type: functional, organism-based; in short: as §2
[10] = species on record: Mus musculus; conditions: PC-3, 25 to 100 mg/kg
[11] = Clearance in mouse at 1 mg/kg, iv; type: ADME, organism-based; design: dose 1 mg/kg, route intravenous; conditions: in vivo
[12] = Oral bioavailability in mouse at 5 mg/kg; type: ADME, organism-based; conditions: in vivo
[13] = tested on: Mus musculus; experiment: Toxicity in human PC3 cells xenografted mouse assessed as reduction of body weight at 200 mg/kg, po qd for 14 days; type: organism-based, PC-3; design: dose 200 mg/kg, route oral; scale not given: the % may be the effect or the level left; conditions: in vivo, 336 h
In short: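 Same PC3 s.c. xenograft in nude mice with QD oral dosing, 5 animals per group. Body weight was measured twice weekly; loss above 10% is the protocol limit for tolerated doses and triggers a dosing holiday.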

[14] = Plasma protein binding in human; type: ADME, cell-free; conditions: read-out: PPB (converted)
[15] = Half life in mouse at 1 mg/kg, iv; type: ADME, organism-based; design: dose 1 mg/kg, route intravenous; conditions: in vivo
[16] = species on record: Mus musculus; conditions: PC-3, 25 to 100 mg/kg; remark: listed apart in the source
[17] = Clearance in human liver microsomes; type: ADME, Microsome; in short: as §1
[18] = tested on: PC-3; experiment: Antitumor activity against human PC3 cells xenografted mouse assessed as tumor growth inhibition at […] to 100 mg/kg, po bid for 14 days; type: functional, organism-based; in short: as §2
[19] = tested on: PC-3; experiment: Cytotoxicity against human pTEN deficient PC3 after 3 days; type: functional, cell-based; conditions: PC-3, 72 h
[20] = species on record: Mus musculus; conditions: U-87MG ATCC, 100 mg/kg; remark: listed apart in the source
[21] = Clearance in mouse liver microsomes; type: ADME, Microsome; in short: as §1
[22] = target: Cytochrome P450 3A4 (Homo sapiens, UniProt P08684); experiment: Inhibition of CYP3A4-mediated midazolam and testosterone metabolism; type: ADME; conditions: recombinant enzyme
Cytochrome P450 3A4, sequence (P08684 whole entry): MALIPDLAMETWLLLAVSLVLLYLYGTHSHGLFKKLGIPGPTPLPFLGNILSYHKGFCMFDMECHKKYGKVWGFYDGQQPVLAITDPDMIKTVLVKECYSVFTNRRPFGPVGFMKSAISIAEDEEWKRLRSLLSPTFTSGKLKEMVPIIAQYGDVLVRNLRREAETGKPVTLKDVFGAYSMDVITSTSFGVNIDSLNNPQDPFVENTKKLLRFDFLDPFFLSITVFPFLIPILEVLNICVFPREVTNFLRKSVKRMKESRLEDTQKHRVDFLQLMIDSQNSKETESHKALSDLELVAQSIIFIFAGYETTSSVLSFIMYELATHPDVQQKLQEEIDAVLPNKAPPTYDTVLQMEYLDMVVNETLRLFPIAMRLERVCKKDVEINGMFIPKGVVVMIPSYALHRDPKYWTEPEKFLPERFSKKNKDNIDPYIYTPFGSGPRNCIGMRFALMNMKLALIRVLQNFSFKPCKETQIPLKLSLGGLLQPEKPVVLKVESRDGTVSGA

[23] = Volume of distribution at steady state in mouse at 1 mg/kg, iv; type: ADME, organism-based; design: dose 1 mg/kg, route intravenous; conditions: in vivo, read-out: Vdss
[24] = Plasma protein binding in mouse; type: ADME, cell-free; conditions: read-out: PPB (converted)
[25] = target: T1, Cytochrome P450 1A2 (Homo sapiens, UniProt P05177); experiment: Inhibition of CYP1A2-mediated phenacetin metabolism; type: ADME; conditions: recombinant enzyme
T1 sequence (P05177 whole entry): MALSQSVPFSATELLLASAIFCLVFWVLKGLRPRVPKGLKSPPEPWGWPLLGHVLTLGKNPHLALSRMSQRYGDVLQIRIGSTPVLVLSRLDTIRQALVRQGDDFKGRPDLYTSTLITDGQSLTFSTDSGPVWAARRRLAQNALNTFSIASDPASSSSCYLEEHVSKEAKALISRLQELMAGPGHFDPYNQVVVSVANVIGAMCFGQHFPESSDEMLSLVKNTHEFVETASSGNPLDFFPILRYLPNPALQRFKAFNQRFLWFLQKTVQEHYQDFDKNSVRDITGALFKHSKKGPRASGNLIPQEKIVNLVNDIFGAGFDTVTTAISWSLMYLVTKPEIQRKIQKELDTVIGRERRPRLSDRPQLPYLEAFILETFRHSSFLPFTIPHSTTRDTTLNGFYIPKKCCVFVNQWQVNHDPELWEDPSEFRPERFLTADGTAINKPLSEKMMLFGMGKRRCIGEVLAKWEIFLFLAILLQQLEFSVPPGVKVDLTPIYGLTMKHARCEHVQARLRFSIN

[26] = target: Cytochrome P450 2D6 (Homo sapiens, UniProt P10635); experiment: Inhibition of CYP2D6-mediated dextromethorphan metabolism; type: ADME; conditions: recombinant enzyme
Cytochrome P450 2D6, sequence (P10635 whole entry): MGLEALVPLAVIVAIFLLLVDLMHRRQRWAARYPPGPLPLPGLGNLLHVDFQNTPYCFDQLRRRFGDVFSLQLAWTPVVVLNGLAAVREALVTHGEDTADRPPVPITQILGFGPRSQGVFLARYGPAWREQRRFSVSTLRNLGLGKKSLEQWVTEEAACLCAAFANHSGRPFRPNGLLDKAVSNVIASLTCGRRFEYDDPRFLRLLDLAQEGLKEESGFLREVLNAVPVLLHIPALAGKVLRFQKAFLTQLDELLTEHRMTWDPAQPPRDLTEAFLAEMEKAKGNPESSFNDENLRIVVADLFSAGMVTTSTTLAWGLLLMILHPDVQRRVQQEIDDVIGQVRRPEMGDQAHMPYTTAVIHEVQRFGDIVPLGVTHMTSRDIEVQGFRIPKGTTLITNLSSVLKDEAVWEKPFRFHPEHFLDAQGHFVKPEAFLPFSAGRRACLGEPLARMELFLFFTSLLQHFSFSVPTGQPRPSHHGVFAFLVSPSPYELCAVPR

[27] = target: Cytochrome P450 2C19 (Homo sapiens, UniProt P33261); experiment: Inhibition of CYP2C19-mediated mephenytoin metabolism; type: ADME; conditions: recombinant enzyme
Cytochrome P450 2C19, sequence (P33261 whole entry, canonical isoform): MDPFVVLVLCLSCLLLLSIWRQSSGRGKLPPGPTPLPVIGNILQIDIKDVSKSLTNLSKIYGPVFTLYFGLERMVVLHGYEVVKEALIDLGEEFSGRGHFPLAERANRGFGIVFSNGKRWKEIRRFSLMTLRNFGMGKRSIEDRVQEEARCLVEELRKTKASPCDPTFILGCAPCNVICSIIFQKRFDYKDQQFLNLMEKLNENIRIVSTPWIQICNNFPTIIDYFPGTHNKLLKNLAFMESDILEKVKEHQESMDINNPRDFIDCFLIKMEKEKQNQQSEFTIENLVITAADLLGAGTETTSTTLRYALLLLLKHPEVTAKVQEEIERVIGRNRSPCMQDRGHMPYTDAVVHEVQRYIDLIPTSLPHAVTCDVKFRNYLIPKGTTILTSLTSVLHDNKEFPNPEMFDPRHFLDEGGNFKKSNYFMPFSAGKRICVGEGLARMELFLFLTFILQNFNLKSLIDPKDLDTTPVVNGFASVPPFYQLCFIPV

[28] = target: Phosphatidylinositol 4,5-bisphosphate 3-kinase catalytic subunit gamma isoform (Homo sapiens) (UniProt P48736); experiment: Inhibition of PI3Kgamma at 1 uM
Phosphatidylinositol 4,5-bisphosphate 3-kinase catalytic subunit gamma isoform (Homo sapiens), sequence (P48736 whole entry, looked up, canonical isoform): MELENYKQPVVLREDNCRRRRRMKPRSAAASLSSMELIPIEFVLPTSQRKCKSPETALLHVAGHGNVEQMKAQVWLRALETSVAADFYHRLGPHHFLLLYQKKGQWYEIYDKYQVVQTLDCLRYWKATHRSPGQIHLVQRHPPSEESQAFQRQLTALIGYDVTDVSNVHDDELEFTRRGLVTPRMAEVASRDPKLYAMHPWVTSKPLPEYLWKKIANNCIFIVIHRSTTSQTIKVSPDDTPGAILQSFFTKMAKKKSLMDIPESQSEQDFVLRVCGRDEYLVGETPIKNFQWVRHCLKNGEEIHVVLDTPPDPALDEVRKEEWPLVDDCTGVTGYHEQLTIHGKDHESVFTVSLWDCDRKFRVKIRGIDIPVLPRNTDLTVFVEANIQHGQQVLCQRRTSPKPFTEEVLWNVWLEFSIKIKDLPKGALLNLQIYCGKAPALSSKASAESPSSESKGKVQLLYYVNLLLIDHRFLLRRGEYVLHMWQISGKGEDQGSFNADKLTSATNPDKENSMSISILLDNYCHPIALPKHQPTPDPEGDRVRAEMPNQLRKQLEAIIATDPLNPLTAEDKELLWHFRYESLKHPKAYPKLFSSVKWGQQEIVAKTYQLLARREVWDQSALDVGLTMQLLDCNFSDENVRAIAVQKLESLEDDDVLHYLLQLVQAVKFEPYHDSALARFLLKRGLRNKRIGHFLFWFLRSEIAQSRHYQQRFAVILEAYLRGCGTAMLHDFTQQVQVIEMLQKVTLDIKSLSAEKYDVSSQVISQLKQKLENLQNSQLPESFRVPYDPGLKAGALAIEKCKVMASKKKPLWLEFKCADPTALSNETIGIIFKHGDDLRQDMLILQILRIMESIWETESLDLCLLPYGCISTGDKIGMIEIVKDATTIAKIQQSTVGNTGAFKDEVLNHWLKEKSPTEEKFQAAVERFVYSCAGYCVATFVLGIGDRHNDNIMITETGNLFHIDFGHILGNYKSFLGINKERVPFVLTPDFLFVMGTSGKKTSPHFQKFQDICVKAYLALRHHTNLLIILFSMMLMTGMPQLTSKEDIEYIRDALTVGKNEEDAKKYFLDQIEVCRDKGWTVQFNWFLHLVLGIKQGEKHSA
In short: (§3)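 Kinase selectivity panel of 250 kinases. Test compound at 1 µM; percent inhibition recorded for each kinase.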

[29] = tested on: Mus musculus; experiment: Toxicity in human PC3 cells xenografted mouse assessed as reduction of body weight at 100 mg/kg, po qd for 14 days; type: organism-based, PC-3; design: dose 100 mg/kg, route oral; scale not given: the % may be the effect or the level left; conditions: in vivo, 336 h
In short: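 Female NCR.nude mice implanted s.c. in right hind flank with NCI-PC3 cells (5 × 10^6 in Hank's balanced salt solution). Dosing started QD at average tumor volume 200 mm3, 5 mice per group. Body weight recorded twice weekly; 10% body weight loss was the limit for tolerated doses, and mice were euthanized at 20% loss or tumor volume 2000 mm3.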

[30] = tested on: Mus musculus; experiment: Inhibition of mTORC2 in human PC3 cells xenografted mouse assessed as reduction of phosphorylated Akt level at 12.5 to 100 mg/kg, po after 6 hrs; type: functional, organism-based; conditions: PC-3
In short: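 NCI-PC3 s.c. xenografts in female NCR.nude mice grown to about 500 mm3, then randomized (n = 4). Oral suspension in 0.5% methylcellulose/0.2% Tween 80. Tumors were lysed, normalized by BCA assay, and loaded at 20 µg/well. pAkt Ser473 and total Akt were measured in duplex on Meso Scale electrochemiluminescence in duplicate per mouse, relative to time-matched vehicle mean.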

[31] = target: Phosphatidylinositol 4,5-bisphosphate 3-kinase catalytic subunit alpha isoform (Homo sapiens) (UniProt P42336); experiment: Inhibition of PI3Kalpha at 1 uM; in short: as §3
Phosphatidylinositol 4,5-bisphosphate 3-kinase catalytic subunit alpha isoform (Homo sapiens), sequence (P42336 whole entry, canonical isoform): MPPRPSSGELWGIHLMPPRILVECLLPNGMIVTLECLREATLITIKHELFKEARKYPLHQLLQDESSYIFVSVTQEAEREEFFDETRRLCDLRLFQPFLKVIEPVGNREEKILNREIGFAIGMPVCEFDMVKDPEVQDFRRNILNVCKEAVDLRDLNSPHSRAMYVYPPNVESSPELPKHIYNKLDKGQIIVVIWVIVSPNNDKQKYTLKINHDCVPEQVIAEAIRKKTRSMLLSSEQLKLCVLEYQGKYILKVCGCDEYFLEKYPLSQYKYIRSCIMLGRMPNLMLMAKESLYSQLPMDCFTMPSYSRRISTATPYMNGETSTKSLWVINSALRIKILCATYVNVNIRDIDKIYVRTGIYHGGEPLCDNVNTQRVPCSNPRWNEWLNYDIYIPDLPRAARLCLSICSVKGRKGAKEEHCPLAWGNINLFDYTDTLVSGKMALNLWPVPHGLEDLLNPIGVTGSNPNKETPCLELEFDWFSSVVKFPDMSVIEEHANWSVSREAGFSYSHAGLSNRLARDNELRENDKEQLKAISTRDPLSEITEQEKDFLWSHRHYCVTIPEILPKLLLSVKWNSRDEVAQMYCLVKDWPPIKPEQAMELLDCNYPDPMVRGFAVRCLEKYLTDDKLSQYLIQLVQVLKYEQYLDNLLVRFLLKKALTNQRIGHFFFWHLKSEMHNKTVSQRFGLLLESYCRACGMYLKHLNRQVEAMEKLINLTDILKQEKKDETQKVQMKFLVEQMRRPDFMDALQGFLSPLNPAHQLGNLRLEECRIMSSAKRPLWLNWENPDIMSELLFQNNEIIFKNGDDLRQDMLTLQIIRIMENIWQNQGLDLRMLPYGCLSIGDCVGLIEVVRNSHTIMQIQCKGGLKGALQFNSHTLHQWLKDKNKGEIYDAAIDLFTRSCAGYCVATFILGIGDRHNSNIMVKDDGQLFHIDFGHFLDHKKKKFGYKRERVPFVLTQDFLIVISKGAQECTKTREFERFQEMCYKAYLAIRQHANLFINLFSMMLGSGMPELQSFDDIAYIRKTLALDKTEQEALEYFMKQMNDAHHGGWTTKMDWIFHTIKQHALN

[32] = target: T2, Phosphatidylinositol 4,5-bisphosphate 3-kinase catalytic subunit delta isoform (Homo sapiens) (UniProt O00329); experiment: Inhibition of PI3Kdelta at 1 uM; in short: as §3
T2 sequence (whole entry): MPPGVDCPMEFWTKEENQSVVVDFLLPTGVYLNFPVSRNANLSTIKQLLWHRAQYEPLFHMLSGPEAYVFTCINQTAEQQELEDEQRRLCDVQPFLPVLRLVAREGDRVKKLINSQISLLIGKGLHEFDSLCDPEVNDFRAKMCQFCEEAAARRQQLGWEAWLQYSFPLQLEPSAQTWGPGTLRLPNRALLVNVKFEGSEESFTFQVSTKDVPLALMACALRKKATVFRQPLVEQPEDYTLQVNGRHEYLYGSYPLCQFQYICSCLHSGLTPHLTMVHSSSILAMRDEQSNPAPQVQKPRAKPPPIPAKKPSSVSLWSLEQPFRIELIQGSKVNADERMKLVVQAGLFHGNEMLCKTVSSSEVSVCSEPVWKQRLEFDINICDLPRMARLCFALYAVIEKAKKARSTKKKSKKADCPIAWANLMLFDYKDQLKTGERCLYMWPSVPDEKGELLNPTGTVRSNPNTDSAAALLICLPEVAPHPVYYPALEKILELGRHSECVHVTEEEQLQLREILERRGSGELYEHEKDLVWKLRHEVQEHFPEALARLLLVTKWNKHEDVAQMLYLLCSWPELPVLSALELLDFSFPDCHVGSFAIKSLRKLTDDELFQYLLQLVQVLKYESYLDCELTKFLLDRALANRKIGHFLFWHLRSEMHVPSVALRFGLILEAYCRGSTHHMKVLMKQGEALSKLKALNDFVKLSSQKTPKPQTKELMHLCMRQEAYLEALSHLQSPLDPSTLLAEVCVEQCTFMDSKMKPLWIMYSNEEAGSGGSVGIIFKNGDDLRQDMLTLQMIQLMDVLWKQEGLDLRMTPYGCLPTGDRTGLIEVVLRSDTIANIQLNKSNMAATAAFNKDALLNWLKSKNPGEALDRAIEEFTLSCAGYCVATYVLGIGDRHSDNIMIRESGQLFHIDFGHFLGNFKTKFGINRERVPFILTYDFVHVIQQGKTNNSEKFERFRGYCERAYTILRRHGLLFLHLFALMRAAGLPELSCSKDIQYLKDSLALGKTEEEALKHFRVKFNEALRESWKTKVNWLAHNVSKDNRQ

[33] = tested on: Mus musculus; experiment: Inhibition of mTORC1 in human PC3 cells xenografted mouse assessed as reduction of phosphorylated p70S6K level at 12.5 to 100 mg/kg, po after 6 hrs; type: functional, organism-based; conditions: PC-3
[34] = target: Serine/threonine-protein kinase mTOR (Homo sapiens, UniProt P42345); experiment: Inhibition of human recombinant mTOR by FRET assay

Structure (SMILES)	CLhep predicted [2] [mL/min/kg]	IC50 [3] [nM]	inhibition (INH) [5]	fraction unbound [6]	AUC [7] [µM·h]	TGI [9]	clearance [11] [mL/min/kg]	bioavailability [12] [%]	fraction unbound [14]	half-life [15] [h]	CLhep predicted [17] [mL/min/kg]	IC50 [19] [nM]	CLhep predicted [21] [mL/min/kg]	inhibition (INH) [22]	Vd [23] [L/kg]	fraction unbound [24]	inhibition (INH) [25]	inhibition (INH) [26]	inhibition (INH) [27]	also measured
CCNC(=O)Nc1ccc(-c2nc3c(c(N4CCOC[C@@H]4C)n2)CCN(c2ncccn2)C3)cc1	33	3.3	Not Active	0.03	2	Active	36	42	0.02	1.7	15	150	61	Not Active	1.2	0.01	Not Active	Not Active	Not Active	IC50 [1]: 57 nM; inhibition [4]: inactive; TGI [8]: Active; inhibition [10]: Active; Activity [13]: 10%; inhibition [16]: Active; TGI [18]: Active; inhibition [20]: inactive
CCNC(=O)Nc1ccc(-c2nc3c(c(N4CCOCC4)n2)CCN(c2ncccn2)C3)cc1	31	25	Not Active	0.01	5.7	Active	22	70	0.02	0.7	13	290	40	Not Active	1.1	0.01	Not Active	Not Active	Not Active	inhibition [28]: 50%; Activity [29]: > 10%; inhibition [30]: Active; inhibition [31]: 50%; inhibition [32]: 50%; inhibition [33]: Active; Ki [34]: 5.5 nM
